Laboratory results: ChEMBL document CHEMBL1155280, “New arylthioindoles and related bioisosteres at the sulfur bridging group. 4. Synthesis, tubulin polymerization, cell growth inhibition, and molecular modeling studies” (J Med Chem, 2009)
Activity calls are given as the source filed them. The calls are words filed in the database; no cut-off is given here.

What was measured:
[1] = Inhibition of tubulin polymerization after 20 mins by spectrophotometry
Method in brief: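 Tubulin 10 μM in 0.8 M monosodium glutamate, pH 6.6, preincubated 15 min at 30 °C with varying drug, chilled on ice. GTP added to 0.4 mM, turbidity at 350 nm followed 20 min at 30 °C. Extent of assembly measured; IC50 ± SD.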

HUVEC = test: Growth inhibition of HUVEC; format: cell-based; conditions: Homo sapiens
Method in brief: (§1)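 Human aortic smooth muscle, PtK2 kidney epithelial, rat A10 aortic smooth muscle and HUVEC lines grown as the supplier recommends, under 5% CO2.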

[2] = Growth inhibition of HSMC; format: cell-based; conditions: Homo sapiens; method in brief: as §1
[3] = Growth inhibition of Potorous tridactylus PtK2 cells; format: cell-based; method in brief: as §1
M14 [4] = test: Cytotoxicity against human M14 cells after 48 hrs by MTT assay; format: functional, cell-based; conditions: for IC50: M14, 48 h
Method in brief: (§2)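 MTT assay. Seeded 10^5 cells/well, compound added after 24 h at 10, 30, 50, 100, 150, 200 nM for 24 or 48 h. MTT 1 mg/mL, 2 h at 37 °C in dark, formazan dissolved in DMSO, read at 550 nm. Triplicate; 0.5% DMSO control.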

M14 [5] = test: Cytotoxicity against human M14 cells assessed as effect on cell morphology at 300 nM after 48 hrs by time-lapse microscopy; format: functional, cell-based
Method in brief: (§3)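 Morphology of HEK and M14 cells followed by time-lapse microscopy in 96-well plates at 37 °C, 5% CO2, with images captured every hour over 48 h.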

HCT-116 [6] = test: Antiproliferative activity against human HCT116 cells expressing mismatch repair gene MLH1 complemented with chromosome 3 assessed as cell proliferation at 0.5 uM after 24 hrs by MTT assay relative to control; format: functional; conditions: HCT-116, 24 h, read-out: Activity
Method in brief: (§4)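 HeLa and HCT116/chr3 cells grown at 37 °C, 5% CO2 in D-MEM with 10% fetal calf serum (HCT116/chr3 medium plus 500 μg/mL G418). Seeded 1 × 10^3 cells/well, treated 24 h later for 24 h from 10 mM DMSO stock; 1% DMSO solvent control. Quadruplicate, repeated three times; given as % of control ± SD.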

A10 = test: Growth inhibition of rat A10 cells; format: cell-based; method in brief: as §1
HEK293 [7] = test: Cytotoxicity against HEK293 cells at 10 to 200 nM by MTT assay; format: cell-based; conditions: human, hek293, 0.2 µM; TDE = time-dependent effect; method in brief: as §2
MCF7 [8] = test: Selectivity index, ratio of IC50 for rat A10 cells to IC50 for human MCF7 cells; format: functional
Method in brief: (§5)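 Selectivity index: IC50 in the named nontransformed line divided by IC50 in MCF-7 cells.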

MCF7 [9] = test: Selectivity index, ratio of IC50 for Potorous tridactylus PtK2 cells to IC50 for human MCF7 cells; format: functional; method in brief: as §5
U-937 [10] = test: Cytotoxicity against human U937 cells at 10 to 200 nM by MTT assay; format: functional, cell-based; conditions: TDE = time-dependent effect; method in brief: as §2
HEK293 [11] = test: Cytotoxicity against HEK293 cells after 48 hrs by MTT assay; format: cell-based, Homo sapiens; conditions: for IC50: Homo sapiens, HEK293, 48 h; for Activity: human, hek293, 48 h; method in brief: as §2
[12] = Growth inhibition of mouse J774.1 cells at 300 nM after 48 hrs by MTT assay relative to control; format: cell-based; conditions: read-out: GI
Bos taurus = species: Bos taurus; test: Inhibition of [3H]colchicine binding to bovine tubulin at 5 uM after 10 mins by DEAE-cellulose filter method
HCT-116 [13] = test: Antiproliferative activity against human HCT116 cells expressing mismatch repair gene MLH1 complemented with chromosome 3 assessed as cell proliferation at 1 uM after 24 hrs by MTT assay relative to control; format: functional; conditions: HCT-116, 24 h, read-out: Activity; method in brief: as §4
HEK293 [14] = test: Cytotoxicity against HEK293 cells assessed as effect on cell morphology at 300 nM after 48 hrs by time-lapse microscopy; format: cell-based; conditions: human, hek293, 48 h, 0.3 µM; method in brief: as §3
HeLa [15] = test: Antiproliferative activity against human HeLa cells assessed as cell proliferation at 0.5 uM after 24 hrs by MTT assay relative to control; format: functional; conditions: read-out: Activity; method in brief: as §4
MCF7 [16] = test: Selectivity index, ratio of IC50 for HUVEC to IC50 for human MCF7 cells; method in brief: as §5
U-937 [17] = test: Cytotoxicity against human U937 cells after 48 hrs by MTT assay; format: functional, cell-based; conditions: for IC50: U-937, 48 h; method in brief: as §2
MCF7 [18] = test: Growth inhibition of human MCF7 cells after 48 hrs by sulforhodamine B assay; format: functional, cell-based; conditions: MCF7, 48 h
Homo sapiens = species: Homo sapiens; test: Selectivity index, ratio of IC50 for HSMC to IC50 for human MCF7; method in brief: as §5
HeLa [19] = test: Antiproliferative activity against human HeLa cells assessed as cell proliferation at 1 uM after 24 hrs by MTT assay relative to control; format: functional; conditions: read-out: Activity; method in brief: as §4
M14 [20] = test: Cytotoxicity against human M14 cells at 10 to 200 nM by MTT assay; format: functional, cell-based; conditions: TDE = time-dependent effect; method in brief: as §2

SMILES: COc1cc(Cc2c[nH]c3ccccc23)cc(OC)c1OC
- IC50 [1]: 28000 nM

SMILES: CC(=O)O[C@H]1C(=O)[C@@]2(C)[C@H]([C@H](OC(=O)c3ccccc3)[C@]3(O)C[C@H](OC(=O)[C@H](O)[C@@H](NC(=O)c4ccccc4)c4ccccc4)C(C)=C1C3(C)C)[C@]1(OC(C)=O)CO[C@@H]1C[C@@H]2O [PACLITAXEL]
- IC50 (HUVEC): 7 nM
- IC50 [2]: 6 nM
- IC50 [3]: 21 nM

SMILES: CCOC(=O)c1cn(Cc2cc(OC)c(OC)c(OC)c2)cn1
- IC50 [1]: > 40000 nM

SMILES: COC(=O)c1[nH]c2ccc(OC)cc2c1Cc1cc(OC)c(OC)c(OC)c1
- Activity (M14 [4]): Dose-dependent effect
- IC50 (M14 [4]): 137 nM
- IC50 (HUVEC): 170 nM
- Activity (M14 [5]): Active
- growth at 0.5 µM (HCT-116 [6]): 69%
- IC50 (A10): 130 nM
- Activity (HEK293 [7]): tde
- IC50 [2]: 70 nM
- Ratio IC50 (MCF7 [8]): 3.9
- Ratio IC50 (MCF7 [9]): 5.8
- IC50 [1]: 1400 nM
- Activity (U-937 [10]): tde
- IC50 (HEK293 [11]): 181 nM
- Activity (HEK293 [11]): Dose-dependent effect
- inhibition at 48 h, 0.3 µM [12]: 20%
- inhibition (Bos taurus): 59%
- growth at 1 µM (HCT-116 [13]): 69%
- Activity (HEK293 [14]): Toxic
- growth at 0.5 µM (HeLa [15]): 52%
- Ratio IC50 (MCF7 [16]): 5.2
- Activity (U-937 [17]): Dose-dependent effect
- IC50 (U-937 [17]): 189 nM
- IC50 (MCF7 [18]): 33 nM
- Ratio IC50 (Homo sapiens): 2.1
- growth at 1 µM (HeLa [19]): 51%
- IC50 [3]: 190 nM
- Activity (M14 [20]): tde

SMILES: COC(=O)c1[nH]c2ccc(Cl)cc2c1C(=O)c1cc(OC)c(OC)c(OC)c1
- IC50 [1]: 1600 nM
- inhibition (Bos taurus): 61%
- IC50 (MCF7 [18]): 30 nM

SMILES: CCOC(=O)c1c(C)c(C)c(C)n1Cc1cc(OC)c(OC)c(OC)c1
- IC50 [1]: > 40000 nM

SMILES: CCOC(=O)c1[nH]c2ccc(OC)cc2c1Cc1cc(OC)c(OC)c(OC)c1
- IC50 [1]: 2800 nM
- inhibition (Bos taurus): 42%
- IC50 (MCF7 [18]): 93 nM

SMILES: CCOC(=O)c1c(C)cc(C)n1Cc1cc(OC)c(OC)c(OC)c1
- IC50 [1]: > 40000 nM

SMILES: COc1cc(Cn2c(C)c(C)c(C)c2C(=O)OCCOCCO)cc(OC)c1OC
- IC50 [1]: > 40000 nM

SMILES: COc1cc(Sc2c[nH]c3ccccc23)cc(OC)c1OC
- IC50 [1]: 2600 nM
- inhibition (Bos taurus): 68%

SMILES: CCOC(=O)c1[nH]c2ccc(Cl)cc2c1C(=O)c1cc(OC)c(OC)c(OC)c1
- IC50 [1]: 1400 nM
- inhibition (Bos taurus): 49%
- IC50 (MCF7 [18]): 110 nM

SMILES: COC(=O)c1[nH]c2ccccc2c1Sc1cc(OC)c(OC)c(OC)c1
- IC50 [1]: 2900 nM
- inhibition (Bos taurus): 74%

SMILES: CCOC(=O)c1cccn1Cc1cc(OC)c(OC)c(OC)c1
- IC50 [1]: > 40000 nM

SMILES: COc1cc(C(=O)c2c[nH]c3ccccc23)cc(OC)c1OC
- IC50 [1]: 3500 nM
- inhibition (Bos taurus): 26%
- IC50 (MCF7 [18]): 150 nM

SMILES: CCOC(=O)c1[nH]c2ccc(Cl)cc2c1C(=O)Cc1cc(OC)c(OC)c(OC)c1
- IC50 [1]: > 40000 nM

SMILES: COC(=O)c1[nH]c2ccc(OC)cc2c1C(O)c1cc(OC)c(OC)c(OC)c1 (stereo unspecified)
- IC50 [1]: > 40000 nM

SMILES: CCOC(=O)c1[nH]c2ccccc2c1Cc1cc(OC)c(OC)c(OC)c1
- IC50 [1]: 5400 nM

SMILES: COC(=O)c1[nH]c2ccc(OC)cc2c1C(=O)c1cc(OC)c(OC)c(OC)c1
- Activity (M14 [4]): Dose-dependent effect
- IC50 (M14 [4]): 100 nM
- IC50 (HUVEC): 110 nM
- Activity (M14 [5]): Active
- growth at 0.5 µM (HCT-116 [6]): 57%
- IC50 (A10): 95 nM
- Activity (HEK293 [7]): tde
- IC50 [2]: 35 nM
- Ratio IC50 (MCF7 [8]): 5.6
- Ratio IC50 (MCF7 [9]): 11
- IC50 [1]: 670 nM
- Activity (U-937 [10]): tde
- IC50 (HEK293 [11]): 140 nM
- Activity (HEK293 [11]): Dose-dependent effect
- inhibition at 48 h, 0.3 µM [12]: 20%
- inhibition (Bos taurus): 78%
- growth at 1 µM (HCT-116 [13]): 55%
- Activity (HEK293 [14]): Toxic
- growth at 0.5 µM (HeLa [15]): 55%
- Ratio IC50 (MCF7 [16]): 6.5
- Activity (U-937 [17]): Dose-dependent effect
- IC50 (U-937 [17]): 155 nM
- IC50 (MCF7 [18]): 17 nM
- Ratio IC50 (Homo sapiens): 2.1
- growth at 1 µM (HeLa [19]): 54%
- IC50 [3]: 190 nM
- Activity (M14 [20]): tde

SMILES: COc1cc(Cc2c[nH]c3ccc(Cl)cc23)cc(OC)c1OC
- IC50 [1]: 24000 nM

SMILES: CCOC(=O)c1[nH]c2ccccc2c1C(=O)c1cc(OC)c(OC)c(OC)c1
- IC50 [1]: 2600 nM
- inhibition (Bos taurus): 51%
- IC50 (MCF7 [18]): 80 nM
